Laboratory results: ChEMBL document CHEMBL3098097, “Design, synthesis and evaluation of 7-azaindazolyl-indolyl-maleimides as glycogen synthase kinase-3β (GSK-3β) inhibitors” (Eur J Med Chem, 2013)
The source made the active and inactive calls. The rule behind the calls is not given here.

Legend:
[1] = target: T1, Glycogen synthase kinase-3 beta (Homo sapiens, UniProt P49841); assay: Inhibition of recombinant GST-tagged GSK-3beta (unknown origin) expressed in Escherichia coli BL21 assessed as phosphate incorporation in CREB
Target sequence in this assay (P49841 whole entry): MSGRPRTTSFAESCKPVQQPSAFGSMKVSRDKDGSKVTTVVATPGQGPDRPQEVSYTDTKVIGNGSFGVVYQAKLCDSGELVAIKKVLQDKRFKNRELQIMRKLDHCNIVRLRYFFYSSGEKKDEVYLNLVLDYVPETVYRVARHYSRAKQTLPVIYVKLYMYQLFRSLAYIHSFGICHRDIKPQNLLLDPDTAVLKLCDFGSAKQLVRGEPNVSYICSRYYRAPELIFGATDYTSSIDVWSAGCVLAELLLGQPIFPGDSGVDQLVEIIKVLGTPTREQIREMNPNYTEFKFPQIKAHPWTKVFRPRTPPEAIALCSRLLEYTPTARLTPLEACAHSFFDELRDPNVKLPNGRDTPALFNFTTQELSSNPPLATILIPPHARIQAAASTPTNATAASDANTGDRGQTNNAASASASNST

[2] = target: T1, Glycogen synthase kinase-3 beta; assay: Inhibition of recombinant GST-tagged GSK-3beta (unknown origin) expressed in Escherichia coli BL21 assessed as phosphate incorporation in CREB at 20 ug/mL relative to control
How it was run: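 GST-GSK-3β expressed in E. coli BL21-CodonPlus (DE3), purified by GSTrap and thrombin-cleaved. Activity measured by Z'-LYTE kinase assay at 50 nM final enzyme. Run in triplicate with blanks subtracted. Activity given as pmol phosphate incorporated into CREB per minute or as percent of maximal activity.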
Target sequence in this assay (P49841 whole entry, looked up): as the sequence (P49841 whole entry) above

[3] = target: T1, Glycogen synthase kinase-3 beta; assay: Inhibition of GSK-3beta in human SH-SY5Y cells assessed as reduction of amyloid beta (25 to 35)-induced Tau hyperphosphorylation at Ser396 at 10 uM incubated for 1 hr prior to amyloid beta (25 to 35) induction measured after 6 hrs by Western blotting analysis; assay type: cell-based
How it was run: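 SH-SY5Y cells (ATCC) in 1:1 DMEM:Ham's F12 with 10% FBS and 1% penicillin/streptomycin, 5% CO2. Grown to ~80% confluence, serum-deprived 12 h, inhibitor added 1 h before Aβ25–35 for another 6 h. Lysed in SDS loading buffer, run on 10% SDS-PAGE, blotted to PVDF, probed with rabbit anti-Tau pS396, ECL detection.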
Target sequence in this assay (P49841 whole entry, looked up): as the sequence (P49841 whole entry) above

[4] = target: Mitogen-activated protein kinase 3 (Homo sapiens, UniProt P27361); assay: Inhibition of recombinant ERK1 (unknown origin) expressed in Escherichia coli
Mitogen-activated protein kinase 3, sequence (P27361 whole entry): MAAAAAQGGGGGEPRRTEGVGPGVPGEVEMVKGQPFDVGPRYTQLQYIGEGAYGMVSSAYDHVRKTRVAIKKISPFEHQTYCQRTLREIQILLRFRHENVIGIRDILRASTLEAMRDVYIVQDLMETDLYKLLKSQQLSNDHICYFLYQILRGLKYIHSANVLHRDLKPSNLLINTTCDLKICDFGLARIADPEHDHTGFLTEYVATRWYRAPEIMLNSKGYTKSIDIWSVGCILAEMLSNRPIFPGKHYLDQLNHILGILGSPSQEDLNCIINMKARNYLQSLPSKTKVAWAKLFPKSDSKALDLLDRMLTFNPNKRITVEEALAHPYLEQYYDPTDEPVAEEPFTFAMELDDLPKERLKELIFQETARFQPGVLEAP
How it was run: (§1)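 E. coli-expressed recombinant kinase tested in a Z'-LYTE kinase assay kit.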

[5] = target: T2, Aurora kinase A (Homo sapiens, UniProt O14965); assay: Inhibition of recombinant aurora kinase A (unknown origin) expressed in Escherichia coli; how it was run: as §1
T2 sequence (O14965 whole entry): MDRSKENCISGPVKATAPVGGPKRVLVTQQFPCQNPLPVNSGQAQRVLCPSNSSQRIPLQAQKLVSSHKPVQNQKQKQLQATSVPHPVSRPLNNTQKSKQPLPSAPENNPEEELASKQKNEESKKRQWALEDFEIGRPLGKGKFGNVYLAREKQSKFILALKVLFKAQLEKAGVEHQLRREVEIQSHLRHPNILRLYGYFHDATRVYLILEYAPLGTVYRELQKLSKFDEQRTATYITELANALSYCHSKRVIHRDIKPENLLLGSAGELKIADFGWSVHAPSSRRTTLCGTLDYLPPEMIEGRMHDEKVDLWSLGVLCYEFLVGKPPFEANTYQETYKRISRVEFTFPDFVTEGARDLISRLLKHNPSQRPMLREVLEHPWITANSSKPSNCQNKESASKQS

[6] = target: T3, Inhibitor of nuclear factor kappa-B kinase subunit beta (Homo sapiens, UniProt O14920); assay: Inhibition of recombinant IKK2 (unknown origin) expressed in baculovirus expression system
T3 sequence (O14920 whole entry): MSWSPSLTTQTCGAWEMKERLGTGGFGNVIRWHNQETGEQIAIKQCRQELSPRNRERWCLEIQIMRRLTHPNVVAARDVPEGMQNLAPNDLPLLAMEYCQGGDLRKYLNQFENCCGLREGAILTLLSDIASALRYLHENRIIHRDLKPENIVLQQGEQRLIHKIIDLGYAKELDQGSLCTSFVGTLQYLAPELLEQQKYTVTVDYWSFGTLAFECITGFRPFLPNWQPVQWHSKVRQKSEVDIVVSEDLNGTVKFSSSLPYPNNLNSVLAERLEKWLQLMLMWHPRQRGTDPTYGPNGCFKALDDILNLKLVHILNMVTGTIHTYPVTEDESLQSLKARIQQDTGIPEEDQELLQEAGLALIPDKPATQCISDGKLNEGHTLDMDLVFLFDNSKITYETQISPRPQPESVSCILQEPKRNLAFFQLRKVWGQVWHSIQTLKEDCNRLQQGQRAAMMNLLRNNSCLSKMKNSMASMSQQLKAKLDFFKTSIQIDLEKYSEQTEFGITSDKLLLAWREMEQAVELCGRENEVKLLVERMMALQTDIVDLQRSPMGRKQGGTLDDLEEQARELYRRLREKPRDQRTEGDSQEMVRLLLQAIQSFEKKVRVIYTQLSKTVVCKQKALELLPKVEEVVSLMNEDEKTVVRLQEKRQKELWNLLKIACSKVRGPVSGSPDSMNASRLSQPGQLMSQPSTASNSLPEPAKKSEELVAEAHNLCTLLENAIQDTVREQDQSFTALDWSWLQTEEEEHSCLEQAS
How it was run: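 Recombinant kinase expressed in the Bac-to-Bac baculovirus system, tested in a Z'-LYTE kinase assay kit.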

[7] = target: T4, Protein kinase C epsilon type (Homo sapiens, UniProt Q02156); assay: Inhibition of recombinant PKCE (unknown origin) expressed in baculovirus expression system
T4 sequence (Q02156 whole entry): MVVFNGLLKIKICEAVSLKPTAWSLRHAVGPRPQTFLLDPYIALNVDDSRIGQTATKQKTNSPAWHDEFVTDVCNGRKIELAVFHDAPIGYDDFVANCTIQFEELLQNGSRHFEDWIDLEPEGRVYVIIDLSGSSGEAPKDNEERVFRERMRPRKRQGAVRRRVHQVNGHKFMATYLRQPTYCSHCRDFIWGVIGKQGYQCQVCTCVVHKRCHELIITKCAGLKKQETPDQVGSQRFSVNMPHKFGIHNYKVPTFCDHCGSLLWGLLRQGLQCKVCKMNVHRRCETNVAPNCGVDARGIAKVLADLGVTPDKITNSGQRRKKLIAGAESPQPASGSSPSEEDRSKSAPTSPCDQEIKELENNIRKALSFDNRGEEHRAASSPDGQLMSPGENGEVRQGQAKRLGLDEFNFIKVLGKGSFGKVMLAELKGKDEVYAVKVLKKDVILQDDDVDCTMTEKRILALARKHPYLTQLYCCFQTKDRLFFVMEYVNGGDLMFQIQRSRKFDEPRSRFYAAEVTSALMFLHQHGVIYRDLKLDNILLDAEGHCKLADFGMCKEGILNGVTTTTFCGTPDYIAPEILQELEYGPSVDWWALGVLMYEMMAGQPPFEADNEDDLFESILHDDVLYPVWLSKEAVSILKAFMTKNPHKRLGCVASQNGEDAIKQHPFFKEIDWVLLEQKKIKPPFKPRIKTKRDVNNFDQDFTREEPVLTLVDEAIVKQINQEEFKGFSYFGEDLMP

[8] = target: Dual specificity mitogen-activated protein kinase kinase 1 (Homo sapiens, UniProt Q02750); assay: Inhibition of recombinant MEK1 (unknown origin) expressed in Escherichia coli; how it was run: as §1
Dual specificity mitogen-activated protein kinase kinase 1, sequence (Q02750 whole entry): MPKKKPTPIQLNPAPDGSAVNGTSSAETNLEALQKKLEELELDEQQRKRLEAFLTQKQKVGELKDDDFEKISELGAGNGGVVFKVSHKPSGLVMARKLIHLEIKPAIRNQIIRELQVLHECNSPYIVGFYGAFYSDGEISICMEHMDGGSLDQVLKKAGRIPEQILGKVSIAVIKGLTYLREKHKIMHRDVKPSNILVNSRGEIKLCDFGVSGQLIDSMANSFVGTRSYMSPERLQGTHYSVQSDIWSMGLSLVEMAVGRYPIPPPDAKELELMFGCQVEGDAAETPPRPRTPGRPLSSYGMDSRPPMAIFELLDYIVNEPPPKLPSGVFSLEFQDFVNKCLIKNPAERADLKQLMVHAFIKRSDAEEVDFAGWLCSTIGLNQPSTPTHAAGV

Structure (SMILES) | IC50 [1] [nM] | inhibition [3] | also measured
C=Cn1cc(C2=C(c3nn(CCCN4CCOCC4)c4ncccc34)C(=O)NC2=O)c2ccccc21 | 8840 | – | –
CC(C)CN1C(=O)C(c2c[nH]c3ccccc23)=C(c2n[nH]c3ncccc23)C1=O | – | – | inhibition [2]: 45.7%
Cn1cc(C2=C(c3nn(CCCN4CCOCC4)c4ncccc34)C(=O)NC2=O)c2ccccc21 | 750 | Active | –
NN1C(=O)C(c2c[nH]c3ccccc23)=C(c2n[nH]c3ncccc23)C1=O | – | – | inhibition [2]: 28.6%
CN1CCN(CCCn2nc(C3=C(c4cn(C)c5ccccc45)C(=O)NC3=O)c3cccnc32)CC1 | 3340 | – | –
Cn1cc(C2=C(c3nn(CCCCN4CCOCC4)c4ncccc34)C(=O)NC2=O)c2ccccc21 | 460 | – | –
O=C1NC(=O)C(c2nn(CCCN3CCOCC3)c3ncccc23)=C1c1c[nH]c2ccccc12 | 830 | Active | –
O=CNN1C(=O)C(c2c[nH]c3ccccc23)=C(c2n[nH]c3ncccc23)C1=O | – | – | inhibition [2]: -7.42%
Cn1cc(C2=C(c3nn(CCCO)c4ncccc34)C(=O)NC2=O)c2ccccc21 | 1090 | Active | –
Cn1cc(C2=C(c3nn(CCCCn4ccnc4)c4ncccc34)C(=O)NC2=O)c2ccccc21 | 960 | – | –
Cn1cc(C2=C(c3nn(CCCN4CCCCC4)c4ncccc34)C(=O)NC2=O)c2ccccc21 | 2660 | – | –
NC(=O)NN1C(=O)C(c2c[nH]c3ccccc23)=C(c2n[nH]c3ncccc23)C1=O | – | – | inhibition [2]: -6.81%
CC(C)n1cc(C2=C(c3nn(CCCN4CCOCC4)c4ncccc34)C(=O)NC2=O)c2ccccc21 | 380 | Active | IC50 [4]: > 40 µM; IC50 [5]: > 40 µM; IC50 [6]: > 40 µM; IC50 [7]: > 40 µM; IC50 [8]: > 40 µM
O=C1NC(=O)C(c2n[nH]c3ncccc23)=C1c1c[nH]c2ccccc12 | 7310 | – | –
COC(=O)CN1C(=O)C(c2c[nH]c3ccccc23)=C(c2n[nH]c3ncccc23)C1=O | – | – | inhibition [2]: 51.5%
C=CCn1cc(C2=C(c3nn(CCCN4CCOCC4)c4ncccc34)C(=O)NC2=O)c2ccccc21 | 960 | – | –
O=C1NC(=O)C(c2nn(CCCN3CCOCC3)c3ncccc23)=C1c1cn(Cc2ccccc2)c2ccccc12 | 1900 | – | –
Cn1cc(C2=C(c3nn(CCN4CCOCC4)c4ncccc34)C(=O)NC2=O)c2ccccc21 | 360 | Active | IC50 [4]: > 40 µM; IC50 [5]: > 40 µM; IC50 [6]: > 40 µM; IC50 [7]: > 40 µM; IC50 [8]: > 40 µM
Cn1cc(C2=C(c3nn(CCCn4ccnc4)c4ncccc34)C(=O)NC2=O)c2ccccc21 | 4890 | – | –
O=C1NC(=O)C(c2nn(CCCN3CCOCC3)c3ncccc23)=C1c1cn(CCCN2CCOCC2)c2ccccc12 | 1290 | inactive | –
O=C1NC(=O)C(c2nn(CCCN3CCOCC3)c3ncccc23)=C1c1cn(CCCn2ccnc2)c2ccccc12 | 680 | inactive | –
CN(C)CCCn1nc(C2=C(c3cn(C)c4ccccc34)C(=O)NC2=O)c2cccnc21 | 5690 | – | –
Cn1cc(C2=C(c3nn(CCn4ccnc4)c4ncccc34)C(=O)NC2=O)c2ccccc21 | 810 | Active | IC50 [4]: > 40 µM; IC50 [5]: > 40 µM; IC50 [6]: > 40 µM; IC50 [7]: > 40 µM; IC50 [8]: > 40 µM
NC(=S)NN1C(=O)C(c2c[nH]c3ccccc23)=C(c2n[nH]c3ncccc23)C1=O | – | – | inhibition [2]: 33.7%
Cn1cc(C2=C(c3n[nH]c4ncccc34)C(=O)NC2=O)c2ccccc21 | 12300 | – | –
O=C1C(c2c[nH]c3ccccc23)=C(c2n[nH]c3ncccc23)C(=O)N1c1ccccc1 | – | – | inhibition [2]: 4.14%
